The record followed here is ChEMBL document CHEMBL5236609, “Optimization of 1,2,4-Triazole-3-thiones toward Broad-Spectrum Metallo-β-lactamase Inhibitors Showing Potent Synergistic Activity on VIM- and NDM-1-Producing Clinical Isolates” (J Med Chem, 2022).

The nature of series [1]: Inhibition of bacterial VIM-1 (unknown origin) expressed in Escherichia coli EXPRESS BL21(DE3) assessed as inhibition constant by measuring rate of substrate hydrolysis by UV-visible spectrophotometry. The arrangement: species or system Bacteria. The method, boiled down:
(§1)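 Reporter-substrate assay with purified MBL (1–70 nM final) in 50 mM HEPES pH 7.5 at 30 °C. […] Inhibitor 0.5–1000 μM final. Ki derived from the v0/vi vs [I] slope assuming competitive inhibition, or from a Dixon plot. Ki given when inhibition >70%, otherwise % inhibition at 100 μM. Triplicate.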

A short description of series [2]: Inhibition of bacterial NDM-1 (unknown origin) expressed in Escherichia coli EXPRESS BL21(DE3) assessed as inhibition constant by measuring rate of substrate hydrolysis by UV-visible spectrophotometry. The arrangement: species or system Bacteria. Summed up: as §1
A short description of series [3]: Solubility in PBS pH 7.4 after 24 hrs by LC-MS/MS analysis. Format: physicochemical. The method, boiled down:
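Solubility in 10 mM PBS, pH 7.4.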

Series [4] is described as follows: Stability in mouse plasma assessed as half life at 37 degC. It counts as ADME, cell-free.
A short description of series [5]: Metabolic stability in CD-1 mouse microsomes assessed as half life at 37 degC by LC-MS/MS analysis. Format: ADME, Microsome. Summed up:
(§2)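 Mouse liver microsomes, mixed gender, at 37 °C for 40 min; propranolol control. Reports t1/2, intrinsic clearance and % intact compound remaining at 40 min.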

The nature of series [6]: Plasma protein binding in CD-1 mouse plasma measured after 4 hrs by LC-MS/MS analysis. Format: ADME, cell-free. Particulars: read-out: PPB (converted). Summed up:
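Binding to mouse plasma proteins (mixed gender) measured; diclofenac as control.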

Series [7] can be described thus: Metabolic stability in CD-1 mouse microsomes assessed as compound remaining after 40 mins LC-MS/MS analysis. It counts as ADME, Microsome. Particulars: read-out: Activity. The method, boiled down: as §2
Series [8] deals with T1, Aminopeptidase N (Sus scrofa, UniProt P15145).
T1 sequence (P15145 whole entry): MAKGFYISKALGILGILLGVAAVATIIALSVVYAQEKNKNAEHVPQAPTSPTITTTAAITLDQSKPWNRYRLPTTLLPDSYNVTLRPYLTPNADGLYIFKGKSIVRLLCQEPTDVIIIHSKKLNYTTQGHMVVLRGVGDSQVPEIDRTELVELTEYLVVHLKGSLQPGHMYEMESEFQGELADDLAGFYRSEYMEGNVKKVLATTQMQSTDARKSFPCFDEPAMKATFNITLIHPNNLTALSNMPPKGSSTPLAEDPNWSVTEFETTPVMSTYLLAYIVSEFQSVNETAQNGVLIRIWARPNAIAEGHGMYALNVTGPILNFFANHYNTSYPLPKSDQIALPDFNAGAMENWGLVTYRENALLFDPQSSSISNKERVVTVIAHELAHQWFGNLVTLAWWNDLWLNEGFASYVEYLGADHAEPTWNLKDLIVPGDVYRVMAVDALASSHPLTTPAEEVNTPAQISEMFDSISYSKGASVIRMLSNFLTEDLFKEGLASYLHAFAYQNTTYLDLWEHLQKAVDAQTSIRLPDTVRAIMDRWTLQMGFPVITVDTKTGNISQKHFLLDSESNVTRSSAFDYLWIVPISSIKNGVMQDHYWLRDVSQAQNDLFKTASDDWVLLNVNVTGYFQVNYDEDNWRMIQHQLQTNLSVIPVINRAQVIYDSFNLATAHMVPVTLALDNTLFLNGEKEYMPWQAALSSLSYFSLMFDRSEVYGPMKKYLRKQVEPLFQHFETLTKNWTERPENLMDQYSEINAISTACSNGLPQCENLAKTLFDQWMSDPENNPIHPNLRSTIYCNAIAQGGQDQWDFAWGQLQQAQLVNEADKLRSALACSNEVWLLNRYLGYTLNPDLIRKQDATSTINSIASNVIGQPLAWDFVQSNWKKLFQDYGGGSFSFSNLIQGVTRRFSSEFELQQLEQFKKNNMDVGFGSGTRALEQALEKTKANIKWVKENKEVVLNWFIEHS
Nature of the series: Inhibition of porcine APN using fluorogenic substrate H-Leu-AMC measured for 1 hr.

Series [9] addresses T2, Protein deacetylase HDAC6 (Homo sapiens) (UniProt Q9UBN7).
T2 sequence (whole entry): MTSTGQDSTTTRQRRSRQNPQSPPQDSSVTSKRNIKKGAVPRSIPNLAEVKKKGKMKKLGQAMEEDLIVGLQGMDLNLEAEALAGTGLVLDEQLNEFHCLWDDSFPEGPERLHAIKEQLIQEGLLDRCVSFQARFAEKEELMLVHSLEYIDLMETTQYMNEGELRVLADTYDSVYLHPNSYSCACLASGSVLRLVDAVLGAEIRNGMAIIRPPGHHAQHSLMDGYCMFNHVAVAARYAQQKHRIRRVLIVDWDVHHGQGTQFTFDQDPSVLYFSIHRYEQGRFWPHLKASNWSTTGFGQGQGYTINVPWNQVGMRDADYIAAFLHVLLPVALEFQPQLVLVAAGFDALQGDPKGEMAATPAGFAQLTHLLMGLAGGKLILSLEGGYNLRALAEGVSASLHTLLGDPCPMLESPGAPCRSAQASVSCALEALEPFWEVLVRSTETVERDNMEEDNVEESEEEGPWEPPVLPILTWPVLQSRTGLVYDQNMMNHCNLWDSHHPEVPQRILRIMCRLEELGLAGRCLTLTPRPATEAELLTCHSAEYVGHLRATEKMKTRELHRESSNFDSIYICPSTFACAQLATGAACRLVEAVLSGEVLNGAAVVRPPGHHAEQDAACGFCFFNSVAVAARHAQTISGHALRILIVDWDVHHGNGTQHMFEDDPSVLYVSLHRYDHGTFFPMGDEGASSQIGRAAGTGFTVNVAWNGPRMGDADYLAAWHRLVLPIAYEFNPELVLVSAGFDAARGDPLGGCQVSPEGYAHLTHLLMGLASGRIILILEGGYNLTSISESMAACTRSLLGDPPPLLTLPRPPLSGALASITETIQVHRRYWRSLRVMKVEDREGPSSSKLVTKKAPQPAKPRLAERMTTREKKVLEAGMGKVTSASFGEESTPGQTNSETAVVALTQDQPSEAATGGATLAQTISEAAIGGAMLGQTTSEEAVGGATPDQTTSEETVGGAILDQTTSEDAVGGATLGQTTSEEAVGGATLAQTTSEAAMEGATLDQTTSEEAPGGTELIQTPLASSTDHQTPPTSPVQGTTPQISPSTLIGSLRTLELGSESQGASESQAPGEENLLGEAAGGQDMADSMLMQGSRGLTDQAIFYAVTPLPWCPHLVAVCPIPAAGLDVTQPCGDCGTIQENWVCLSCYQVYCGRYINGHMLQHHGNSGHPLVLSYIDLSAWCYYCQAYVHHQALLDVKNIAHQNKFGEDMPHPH
Nature of the series: Inhibition of recombinant human His-tagged HDAC6 expressed in baculovirus expression system using fluorogenic peptide substrate measured after 45 mins at 100 uM relative to control. The method, boiled down:
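Human HDAC6 fluorimetric kit with Fluor de Lys substrate; panobinostat as control inhibitor. Percent inhibition at 100 μM, one experiment in duplicate.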

Series [10] has as its system Escherichia coli. Nature of the series: Antimicrobial activity against blaNDM-1-producing multidrug-resistant Escherichia coli SI-004 clinical isolate assessed as meropenem MIC at 32 ug/ml by broth microdilution method (reference value: 64 ug/ml).

Usually Ki stands for the dissociation constant of the complex between target and ligand, obtained from inhibition or displacement. Broadly, the solubility is how much of the substance goes into solution per volume. As usually defined, the half-life is the time in which the quantity being followed falls by half. By IC50 is commonly meant the point on the concentration scale where inhibition reaches its midpoint. As usually defined, the inhibition is the percentage by which the read-out fell short of the control. One may read the MIC as the lowest concentration found to suppress growth. As for `O=C(O)[C@H](CCn1c(-c2ccccc2)n[nH]c1=S)N(Cc1c[nH]cn1)Cc1c[nH]cn1`, the values for the Ki in series [1] and in series [2] were 390 nM and 40 nM, respectively. In addition, the solubility at 24 h in series [3] is no less than 200 µM. Further, the half-life in [4] was greater than 360 min; in [5] it was greater than 40 min. The fraction unbound at 4 h in series [6] was 0.45. Further, in series [7], the remaining at 40 min was 91.2%. The compound further had an IC50 in series [8] of 27 µM. For the same compound, the inhibition in series [9] is less than 100%. Moreover, the MIC in series [10] worked out at 0.06 µg/mL.

As for `O=C(O)[C@H](CCCn1c(-c2ccccc2)n[nH]c1=S)N(Cc1ccccn1)Cc1ccccn1`, the Ki was determined as 1700 nM in series [1] and 570 nM in series [2]. For the same compound, the solubility at 24 h in series [3] is no less than 200 µM. Moreover, the half-life in series [4] is greater than 360 min; in series [5], greater than 40 min. Moreover, the fraction unbound at 4 h in series [6] was 0.313. Further, the remaining at 40 min in [7] was 80.5%. Moreover, the inhibition in [9] was less than 100%. In [10], the minimum inhibitory concentration (MIC) came out at 0.06 µg/mL.

As for `Cc1[nH]cnc1CN(Cc1c[nH]cn1)[C@@H](CCCn1c(-c2ccccc2)n[nH]c1=S)C(=O)O`, the Ki came to 380 nM in series [1] and 38 nM in series [2]. In series [3], this compound showed a solubility at 24 h of no less than 200 µM. The results for the half-life in [4] and in [5] were greater than 360 min and greater than 40 min, respectively. The fraction unbound at 4 h in series [6] was 0.377. In addition, the remaining at 40 min in series [7] amounted to 98.1%. Further, in [9], the inhibition is less than 100%. Also, the MIC in series [10] was determined as 0.06 µg/mL.

For `O=C(O)[C@H](CCCn1c(-c2ccccc2)n[nH]c1=S)N(Cc1c[nH]cn1)Cc1c[nH]cn1`, the Ki came to 150 nM in series [1] and 30 nM in series [2]. In series [3], this compound registered a solubility at 24 h of no less than 200 µM. Also, the half-life in series [4] was greater than 360 min; in series [5] it was greater than 40 min. Moreover, the fraction unbound at 4 h in series [6] was 0.324. In series [8], this compound had an IC50 of 30 µM. In series [9], the inhibition is less than 100%. Further, the MIC in series [10] was found to be 0.06 µg/mL.

Turning to `O=C(O)[C@H](CCCn1c(-c2ccc3ccccc3c2)n[nH]c1=S)N(Cc1c[nH]cn1)Cc1c[nH]cn1`, the Ki in series [1] stood at 520 nM; in series [2] it was 30 nM. In series [3], this compound returned a solubility at 24 h of no less than 200 µM. The results for the half-life in [4] and in series [5] were greater than 360 min and greater than 40 min, respectively. The fraction unbound at 4 h in series [6] is 0.048. This compound also had an IC50 in [8] of 16 µM. Also, the inhibition in series [9] was less than 100%. Moreover, the MIC in [10] amounted to 0.06 µg/mL.
